Here are results for two compounds from ChEMBL document CHEMBL1155470, “Colloid formation by drugs in simulated intestinal fluid” (J Med Chem, 2010).

A value given as a limit tells only on which side of the number the result lay.

Data set [1] in a line: Colloidal aggregation in fed state simulated intestinal fluid assessed as colloid radius at 50 uM by dynamic light scattering assay in presence of 1% DMSO. Format: physicochemical. Particulars: simulated gi fluid; call rule not given here. The method, boiled down: (§1)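 Concentrated DMSO stocks diluted into filtered FeSSIF: blank FeSSIF plus 15 mM sodium taurocholate and 3.75 mM lecithin, dissolved at 37 °C. Final DMSO 1% unless otherwise noted. Particle size by dynamic light scattering at 826.6 nm, detector at 90°, 100% laser power. Values are averages of three or more independent measurements at room temperature.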

Data set [2] is described as follows: Colloidal aggregation in fed state simulated intestinal fluid at 550 uM by dynamic light scattering-based beads autocorrelation assay in presence of 2.75% DMSO. The format is physicochemical. Particulars: simulated gi fluid. The method, boiled down: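 FeSSIF samples examined by DLS (826.6 nm laser, 90° detector, room temperature), comparing autocorrelation curves with blank FeSSIF. The micelle background was checked with 200 nm calibration beads diluted in FeSSIF. Drug samples were made by diluting DMSO stocks into filtered FeSSIF (15 mM taurocholate, 3.75 mM lecithin).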

Data set [3] addresses T1, Cruzipain (Trypanosoma cruzi, UniProt P25779). The data set is described as follows: Inhibition of Trypanosoma cruzi cruzaine preincubated for 5 mins before substrate addition by fluorescence assay in absence of Triton X-100.
For data set [4], the target named is T1, Cruzipain. The data set is described as follows: Inhibition of Trypanosoma cruzi cruzaine preincubated for 5 mins before substrate addition by fluorescence assay in presence of 0.01% Triton X-100.
The nature of data set [5]: Colloidal aggregation in fed state simulated intestinal fluid by dynamic light scattering assay in presence of 0.25% DMSO. The format is physicochemical. Particulars: simulated gi fluid. The method, boiled down:
as §1

Data set [6] is described as follows: Colloidal aggregation in fed state simulated intestinal fluid by dynamic light scattering assay in presence of 2.75% DMSO. The format is physicochemical. Particulars: simulated gi fluid. A digest of the protocol:
as §1

Data set [7] can be described thus: Colloidal aggregation in fed state simulated intestinal fluid assessed as colloid radius at 550 uM by dynamic light scattering assay in presence of 2.75% DMSO. Particulars: simulated gi fluid.
Data set [8] in a line: Colloidal aggregation in fed state simulated intestinal fluid assessed as colloid radius at 120 uM by dynamic light scattering assay in presence of 1% DMSO. The format is physicochemical. Particulars: simulated gi fluid. A digest of the protocol: as §1
A short description of data set [9]: Colloidal aggregation in fed state simulated intestinal fluid by dynamic light scattering assay in presence of 0.6% DMSO. Format: physicochemical. Particulars: simulated gi fluid. The method, boiled down:
as §1

T1 sequence (P25779 whole entry): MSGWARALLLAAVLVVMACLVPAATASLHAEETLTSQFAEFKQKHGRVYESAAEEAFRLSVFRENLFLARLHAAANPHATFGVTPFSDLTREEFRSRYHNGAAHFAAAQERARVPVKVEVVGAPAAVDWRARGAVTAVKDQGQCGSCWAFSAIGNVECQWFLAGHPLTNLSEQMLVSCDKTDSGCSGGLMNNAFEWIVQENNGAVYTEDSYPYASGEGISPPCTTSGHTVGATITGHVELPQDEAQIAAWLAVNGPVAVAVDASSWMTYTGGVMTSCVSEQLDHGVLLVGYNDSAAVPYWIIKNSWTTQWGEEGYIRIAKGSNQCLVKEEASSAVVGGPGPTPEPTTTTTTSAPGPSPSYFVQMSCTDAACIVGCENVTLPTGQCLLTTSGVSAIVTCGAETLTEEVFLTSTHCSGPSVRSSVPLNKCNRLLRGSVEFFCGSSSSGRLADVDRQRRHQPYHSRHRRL

What is called IC50 is the concentration that inhibits the measured activity by half. With `CCOc1nc2cccc(C(=O)OC(C)OC(=O)OC3CCCCC3)c2n1Cc1ccc(-c2ccccc2-c2nnn[nH]2)cc1` (stereo unspecified) [CANDESARTAN CILEXETIL], the Activity in [1] is 38.8 nm; in data set [2], “Active”; in data set [5], 50 µM; in [6] it was 550 µM; in data set [7] it was 50.1 nm. For the same compound, the IC50 turned out to be 42 µM on Cruzipain [3] and 168 µM on Cruzipain [4].

Take `Cc1ccc(-c2cc(C(F)(F)F)nn2-c2ccc(S(N)(=O)=O)cc2)cc1` [CELECOXIB]: the Activity in [8] is 161.8 nm; in data set [9] it was 120 µM. Moreover, the figures for the half-inhibitory concentration (IC50) on Cruzipain [3] and at Cruzipain [4] were 126 µM and over 400 µM, respectively.
